Many of the other results were omitted from the sample, so hits are more common in it than they were.
L major viab – inhibitors of Leishmania major promastigote growth | Leishmania major promastigotes, resazurin fluorescence viability | inhibition, % at 10 µM | hit rate 9% among 200,000 | AID 1063; in the data active means inhibition above about 50%;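 further: promastigotes grown with compound for 44 hours at 28 °C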
HSF1 inhib – HSF1 inhibition; hit rate 0.77% among 300,000; NIH3T3-HGL HSE-luciferase, MG132-induced, luminescence 8 h; hits give low values; activity change, negative = inhibition, % at 7.5 µM (by protocol);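 active means more than half of replicate wells show activity change below -50%, luminescence cut by over half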;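 further: luciferase reports HSF-1 transcriptional activity via heat shock element; 0% = median of DMSO wells and -100% = zero luminescence signal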
HSF1 activator – increases HSF-1 driven luciferase reporter signal. NIH3T3-HGL HSF-1 luciferase reporter, MG132, 8 h; 100% = twice DMSO control signal. activation, % at 9 µM. AID 504408. hit rate 1.7% among 300,000;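 active means mean replicate activation of at least 50% with a set share of replicates each reaching 50%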;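 further: 0% = median of the neutral control wells and 100% = twice that signal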
Hsp70 act – transcriptional activators of Hsp70; activation, % at 10 µM; AID 1203; HeLa Hsp70 promoter luciferase reporter, luminescence; scaled: vehicle 0, proteasome-inhibitor control 100%; hit rate 0.04% among 200,000;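 active means activation above the mean across all tested compounds plus 3 SD, cutoff set per campaign, cut at about 5.5% in these data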;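 further: 100% = MG132 at 30 µM as the positive control and 0% = DMSO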
T cruzi inh – T. cruzi replication inhibition; T. cruzi beta-gal in NIH3T3, luminescence, 90 h; inhibition, % (concentration not given with the values); hit rate 1.4% among 300,000;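 active means mean inhibition across valid replicates above about 55%, limit read from the data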;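 further: signal also drops with host cell toxicity which is not excluded here; 0% = plate median of DMSO wells and 100% = zero luminescence signal; higher percent means less beta-gal luminescence so fewer parasites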
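Incubation – ≥90 h infection period, 3 h prior cell attachment · System – NIH/3T3 fibroblasts plus reporter T. cruzi · Doses – compound pinned at 50 nL/well, DMSO · Read-out basis – percent inhibition of parasite-derived β-gal signal · Signal – luminescent β-galactosidase signal after 60 min lysis · Also added – 5000 T. cruzi trypomastigotes/well · Medium – Low-serum DMEM with 2% FBS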
L major 1uM – inhibitors of Leishmania major promastigote growth, repeat at 1 uM; shares compounds with L major viab; L. major promastigote growth, resazurin fluorescence, 48 h; inhibition, % at 1 µM; hit rate 13% among 1,100; AID 1258;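 active means inhibition above about 50% in both repeat tests, limit read from the data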
The depositor's hits bear a star; ? = inconclusive; . = no result given.

SMILES	L major viab	HSF1 inhib	HSF1 activator	Hsp70 act	T cruzi inh	L major 1uM
CN(C)CC#CCC(O)(c1ccccc1)c1ccccc1	.	0	-1	.	46	.
Cc1cccc(-n2c(SCc3cc(=O)n4ccsc4n3)nc3ccccc32)c1	92*	7	4	0	62*	-13
COc1ccccc1CN=c1c([N+](=O)[O-])nn(-c2ccc3c(c2)OCCO3)n1O	98*	-2	3	0	49	14
COc1ccccc1CC(=O)NCCN1CCCCC1	.	3	-2	.	-1	.
COc1cccc2sc(N(CCCN(C)C)C(=O)c3sc4ccccc4c3Cl)nc12	-1	0	6	0	27	.
COC(=O)c1cc(Br)ccc1NC(=O)CCNC(=O)c1ccco1	.	2	3	.	-7	.
CN(C)c1ccc(NC(=S)c2ccccn2)cc1	6	-41	-36	-1	7	.
CN(C)S(=O)(=O)c1cccn1-c1ncc(C(F)(F)F)cc1Cl	100*	-8	-2	0	4	29
CCCc1ccc(C(=O)NC(=O)c2ccccc2O)cc1	.	-3	2	.	-6	.
COc1ccc(/C=N/NC(=O)c2cccc([N+](=O)[O-])c2)cc1OS(=O)(=O)c1ccc(C)cc1	87*	-9	1	0	-7	-23
O=S(=O)(c1ccccc1)c1ncc(C(F)(F)F)cc1Cl	72*	46	?	-1	-3	39
c1ccc(CNc2nc(-c3cccs3)nc3ccccc23)cc1	99*	9	1	0	35	59*
O=C(COC(=O)/C=C/c1ccc(C(F)(F)F)cc1)NC1CCCC1	.	-10	6	.	-6	.
CCn1cc[n+](C)c1P(c1ccccc1)c1ccccc1	98*	-2	-17	0	23	20
CCn1cc(Cl)c(C(=O)Nc2ccccc2C(N)=O)n1	-5	8	29	0	2	.
c1coc(-c2nn3c(-c4ccco4)nnc3s2)c1	0	13	43	0	-9	.
CN(CC(O)COc1ccccc1F)C1CCCCC1 (stereo not given)	9	5	-2	0	-1	.
CN(C)c1cccc(C(=O)N2CCCC(CCC(=O)NCc3ccccc3F)C2)c1 (stereo not given)	.	-1	13	.	-11	.
N#CC(c1ccc(Cl)cc1)c1ccc2c(C(F)(F)F)cc(C(F)(F)F)nc2n1 (stereo not given)	100*	-1	4	0	?	56*
COc1ccc(-c2nn(-c3ccccc3C)cc2CNCCc2cnc[nH]2)cc1F	96*	2	7	0	34	-20
COc1ccc(C2C3C(=O)N(Cc4ccccc4)C(=O)C3ON2c2ccccc2)c(OC)c1OC (stereo not given)	74*	.	.	0	.	-10
O=C1N(Cc2cccnc2)C[C@@H]2C[C@@H](c3ccccc3C#Cc3ccccc3)N3CCC[C@@]123	6	7	-8	0	19	.
O=C(NCCc1ccco1)c1cc(COc2cccc(C(F)(F)F)c2)on1	.	-5	-11	.	14	.
Cc1ccc(-c2cc(-c3ccc(F)cc3)c(C#N)c(N)n2)o1	60*	1	3	0	-18	-15
COc1ccccc1NC(=O)Cn1nc(-c2ccc(Cl)cc2)c2ccccc2c1=O	68*	14	26	0	7	10
SMILES	L major viab	HSF1 inhib	HSF1 activator	Hsp70 act	T cruzi inh	L major 1uM
COc1ccc2nc(-c3ccccc3)[nH]c2c1	69*	4	19	0	-14	-5
CCOC(=O)C1(CCOc2ccccc2)CCN(Cc2cccc(OCCO)c2)CC1	.	-11	-30	.	8	.
Cc1ccc(-c2[nH]nc(N)c2N=Nc2ccccc2C)cc1	100*	-8	5	0	-5	-19
COc1ccc(OCC(=O)NCCNC(=O)c2cccnc2)cc1	.	3	2	.	1	.
C=CCn1c(SCC(=O)c2ccc(Cl)cc2)nnc1-c1ccc2c(c1)OCO2	-2	5	17	0	10	.
COc1ccc(C(=O)/C=C/c2cn(CN3CCN(C)CC3)c3ccccc23)cc1	93*	.	.	0	.	-5
O=c1cc(-c2cccc3ccccc23)[nH][nH]1	80*	5	10	0	-15	-11
CCOC(=O)c1ccc2c(c1)nc(C1CCN(S(=O)(=O)c3cccs3)CC1)n2CC	100*	-1	-3	-1	43	5
COc1cc2c(cc1OC)C1C(C(=O)Nc3ccccc3N3CCN(C)CC3)c3ccccc3C(=O)N1CC2 (stereo not given)	6	-6	6	0	-4	.
COc1cc(NC(=O)Cn2nnc(-c3ccncc3)n2)cc(OC)c1	90*	3	-4	0	33	-10
O=C(NP(=O)(N1CCCC1)N1CCCC1)C1=C(N2CCOCC2)/C(=C/c2cccc([N+](=O)[O-])c2)CC1	-2	22	21	0	14	.
C/C(=N/NC(=O)c1cccs1)c1ccc(N2CCOCC2)cc1	-4	22	34	0	1	.
Cc1cc(C)n(S(=O)(=O)/C=C/c2ccccc2)n1	98*	53	54*	0	-2	-2
O=c1[nH]sc2ccccc12	67*	-22	-25	0	63*	31
CN(C)c1cc(Nc2ccc(O)cc2)c([N+](=O)[O-])c2nonc12	.	-25	-41	.	-8	.
c1ccc(-n2nnnc2-c2cnc(-c3cccnc3)nc2-c2cccs2)cc1	95*	-7	-5	0	38	-13
Nc1n[nH]c(-c2ccccc2[N+](=O)[O-])n1	60*	4	-19	3	-16	-4
CC(=O)Nc1cccc(C(=O)/C=C/c2cccs2)c1	93*	2	17	0	-4	-8
CCOC1(OCC)C(c2ccc(Cl)cc2)C(C#N)(C#N)C1(OCC)OCC (stereo not given)	100*	5	-3	0	-12	-3
CCOC(=O)c1c(C)c(C(=O)N2CCN(c3ccc(F)cc3)CC2)c(C)n1C	9	7	-10	0	-1	.
CC(=O)N(C)c1ccc(NC(=O)Nc2ccc(C)cc2)cc1	2	4	22	0	-1	.
CCn1ccnc1CN1CCN(CCC(C)C)C(CCO)C1 (stereo not given)	-3	-5	-5	0	-1	.
CC(=O)NCCNc1ccc([N+](=O)[O-])cn1	62*	-5	-4	0	-11	-16
N#Cc1cc([N+](=O)[O-])ccc1NC(=O)COC(=O)C12CC3CC(CC(C3)C1)C2	13	-5	3	0	-13	.
Cc1ccccc1N1C(S)=C(C#N)C(=O)NC12CCCCC2	51*	-8	-16	0	-6	-20
COc1ccc(C(=O)NCC2OCCc3ccccc32)c(O)c1 (stereo not given)	53*	17	25	0	-23	-6
CCOC1(OCC)C(c2ccc(N)cc2)C(C#N)(C#N)C1(OCC)OCC (stereo not given)	63*	-6	9	0	0	-2
O=[N+]([O-])c1ccccc1N/N=C/c1ccccc1	.	22	27	.	-8	.
O=C(NC(Cc1ccccc1)C(=O)O)/C(=C\c1ccc(Cl)cc1)NC(=O)c1ccco1 (stereo not given)	.	6	46	.	8	.
